Test results: ChEMBL document CHEMBL1124846, “Synthesis, antiproliferative, and antiviral activity of certain 4-substituted and 4,5-disubstituted 7-[(1,3-dihydroxy-2-propoxy)methyl]pyrrolo[2,3-d]pyrimidines” (J Med Chem, 1990)

What was measured:
Human alphaherpesvirus 1 [1] = test: Inhibition of herpes simplex virus (HSV-1) in plaque reduction assay; type: functional, organism-based
In short: (§1)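 HSV-1 S-148 strain plaque reduction in BSC-1 monkey kidney monolayers, with about 100 PFU inoculum and compound dissolved in the overlay medium. IC50 came from linear regression of percent inhibition against log concentration, with a positive control in each set.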

Human alphaherpesvirus 1 [2] = test: Inhibition of herpes simplex virus (HSV-1) in yield reduction assay; type: functional, organism-based
Homo sapiens = species on record: Homo sapiens; test: Inhibition of human cytomegalo virus (HCMV) in human foreskin fibroblasts cell lines was determined by plaque assay; type: functional, organism-based; conditions: Fibroblast
In short: (§2)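 HCMV Towne strain (plaque-purified P0) plaque reduction in HFF monolayers in MEM(E) with 10% FBS. Inoculum held about 50 PFU, with compound dissolved in the overlay medium. IC50 came from linear regression of percent inhibition against log concentration, with ganciclovir or acyclovir positive controls in every set; two to five experiments.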

Human betaherpesvirus 5 = test: Inhibition of human cytomegalovirus (HCMV) in plaque reduction assay; type: functional, organism-based; in short: as §2
[3] = Compound was evaluated for cytotoxic activity against HFF cells; type: functional, cell-based; conditions: Homo sapiens
In short: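 Visual cytotoxicity in uninfected areas of plaque-reduction cultures. HFF cells grown in MEM(E) + 10% FBS for HCMV (Towne) assays; BSC-1 cells for HSV-1 (S-148) assays. Drug in overlay medium. Cytopathology scored 0 to 4+ at 35- and 60-fold magnification on the staining day.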

Neoplastic cell line = test: Compound was evaluated for cytotoxic activity against KB cells.; type: functional, cell-based; conditions: Homo sapiens
In short: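 KB cells grown in MEM(H) + 5% FBS. Compound effects measured on radiolabelled precursor incorporation into DNA, RNA and protein. IC50s from linear regression of percent inhibition vs log concentration. The three IC50s were averaged, with 2–5 experiments averaged. Runs rejected if the acyclovir/ganciclovir control deviated >1.5 SD from its mean.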

L1210 = test: In vitro inhibition of L1210 cell growth.; type: functional, Mus musculus; design: concentration or dose not given beside the values
In short: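 Murine L1210 leukemia cells in static suspension culture in Fischer's medium with compound for 4 days. Growth rate is the ratio of control to treated population doubling time; where the rate changed, the final rate was used. IC50 is the concentration giving 50% of control growth rate; single-concentration value at 100 μM.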

Mus musculus [4] = test: Compound was evaluated for percent mortality of mice inoculated with murine cytomegalovirus at a concentration of 5.6 mg/kg at 6 h; type: ADME, organism-based; design: dose 5.6 mg/kg; conditions: in vivo
In short: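 Three-week-old female Swiss Webster mice infected ip with 2×10^5 PFU MCMV Smith strain; groups of 15 given drug ip twice daily for 5 days, starting 6, 24 or 48 h after inoculation. Toxicity controls received drug without virus. Mortality followed daily for 21 days; final mortality compared with placebo by Fisher Exact Test.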

Mus musculus [5] = test: Compound was evaluated for percent mortality of mice inoculated with murine cytomegalovirus at a concentration of 1.9 mg/kg at 24 h; type: organism-based; design: dose 1.9 mg/kg; conditions: in vivo
In short: (§3)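 Three-week-old female Swiss Webster mice inoculated ip with 2×10^5 PFU MCMV Smith strain. Groups of 15 dosed ip twice daily for 5 days, starting 6, 24 or 48 h post-inoculation. Held 21 days with daily mortality checks. Final mortality and mean day of death (dying animals) computed. Mortality versus placebo by Fisher Exact Test, MDD by Mann–Whitney U-rank test.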

[6] = Compound was evaluated for percent mortality of mice inoculated with murine cytomegalovirus at a concentration of 1.9 mg/kg; drug toxicity control; type: organism-based; design: dose 1.9 mg/kg; conditions: mouse, in vivo
In short: (§4)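 Drug toxicity control: uninfected three-week-old female Swiss Webster mice, groups of 15, dosed ip twice daily for 5 days. Held 21 days with daily mortality checks. Final mortality and mean day of death for animals that died were calculated.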

[7] = Compound was evaluated for percent mortality of mice inoculated with murine cytomegalovirus at a concentration of 16.7 mg/kg; drug toxicity control; type: organism-based; design: dose 16.7 mg/kg; conditions: mouse, in vivo; in short: as §4
[8] = Cytotoxicity of human simplex virus type 1 in monkey kidney cells; type: functional, cell-based; conditions: Cercopithecidae
In short: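 Visual cytotoxicity was scored in uninfected cells of the same host monolayers used for the plaque assays, on a 0 to 4+ scale at 35- and 60-fold magnification, at the time plaques were counted.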

[9] = Inhibition of herpes simplex virus type 1(HSV-1) in monkey kidney cell was determined by plaque assay; type: functional, cell-based; conditions: Cercopithecidae; in short: as §1
Mus musculus [10] = test: Compound was evaluated for 15 mice treated ip twice daily for 5 days at a dose of 1.9 mg/kg followed (MCMV) virus inoculation; type: functional; conditions: route intraperitoneal
Mus musculus [11] = test: Compound was evaluated for 15 mice treated ip twice daily for 5 days at a dose of 16.7 mg/kg at 24 hr followed (MCMV) virus inoculation; type: functional; conditions: route intraperitoneal; in short: as §3
Mus musculus [12] = test: Compound was evaluated for 15 mice treated ip twice daily for 5 days at a dose of 16.7 mg/kg at 48 hr followed (MCMV) virus inoculation; type: functional; conditions: route intraperitoneal; in short: as §3
Mus musculus [13] = test: Compound was evaluated for 15 mice treated ip twice daily for 5 days at a dose of 5.6 mg/kg at 24 hr followed (MCMV) virus inoculation; type: functional; conditions: route intraperitoneal; in short: as §3
Mus musculus [14] = test: Compound was evaluated for 15 mice treated ip twice daily for 5 days at a dose of 5.6 mg/kg at 48 hr followed (MCMV) virus inoculation; type: functional; conditions: route intraperitoneal; in short: as §3
Mus musculus [15] = test: Compound was evaluated for 15 mice treated ip twice daily for 5 days at a dose of 5.6 mg/kg at 6 hr followed (MCMV) virus inoculation; type: functional; conditions: route intraperitoneal; in short: as §3
Mus musculus [16] = test: Compound was evaluated for 15 mice treated ip twice daily for 5 days at a dose of 5.6 mg/kg followed (MCMV) virus inoculation; type: functional; conditions: route intraperitoneal
Mus musculus [17] = test: Compound was evaluated for 15 mice treated ip twice daily for 5 days at a dose of 50 mg/kg at 24 h followed (MCMV) virus inoculation; type: functional; conditions: route intraperitoneal; in short: as §3
Mus musculus [18] = test: Compound was evaluated for 15 mice treated ip twice daily for 5 days at a dose of 50 mg/kg at 48 hr followed (MCMV) virus inoculation; type: functional; conditions: route intraperitoneal; in short: as §3
Mus musculus [19] = test: Compound was evaluated for 15 mice treated ip twice daily for 5 days at a dose of 50 mg/kg followed (MCMV) virus inoculation; type: functional; conditions: route intraperitoneal
Mus musculus [20] = test: Compound was evaluated for mean day of death at 16.7 mg/kg at 24 h; type: functional; in short: as §3
Mus musculus [21] = test: Compound was evaluated for mean day of death at 16.7 mg/kg at 48 h; type: functional; in short: as §3
Mus musculus [22] = test: Compound was evaluated for mean day of death at 16.7 mg/kg at 6 h; type: functional; in short: as §3
Mus musculus [23] = test: Compound was evaluated for mean day of death at 16.7 mg/kg; drug toxicity control; type: functional; in short: as §4
Mus musculus [24] = test: Compound was evaluated for mean day of death at 5.6 mg/kg at 24 h; type: functional; in short: as §3
Mus musculus [25] = test: Compound was evaluated for mean day of death at 5.6 mg/kg at 48 h; type: functional; in short: as §3
Mus musculus [26] = test: Compound was evaluated for mean day of death at 50 mg/kg at 48 h; type: functional; in short: as §3
Mus musculus [27] = species on record: Mus musculus; test: Inhibition of murine cytomegalo virus in mouse embryo fibroblasts cell lines was determined by plaque assay; type: functional, organism-based; conditions: Fibroblast
In short: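 Plaque reduction used MCMV Smith in primary mouse embryo fibroblasts, HCMV AD169 in low-passage HFF, and HSV-1 E-377 and HSV-2 MS in MEF, rabbit kidney or HFF. IC50 was determined against untreated controls; two or more experiments.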

Mus musculus [28] = species on record: Mus musculus; test: Cytotoxicity of human simplex virus type 1 in mouse embryo fibroblasts cells; conditions: Fibroblast
[29] = Inhibition of herpes simplex virus (HSV-2) in human foreskin fibroblasts cell lines was determined by plaque assay; conditions: Fibroblast

Nc1ncnc2c1c(Br)cn2COC(CO)CO
IC50 (Human alphaherpesvirus 1 [1]): 2000 nM
IC90 (Human alphaherpesvirus 1 [2]): 17000 nM
IC50 (Homo sapiens): 1600 nM
IC50 (Human betaherpesvirus 5): 1900 nM
IC50 (Human betaherpesvirus 5; Human betaherpesvirus 5): 1600 nM
IC50 [3]: > 100000 nM
IC50 (Neoplastic cell line): > 100000 nM
Activity (L1210): 0%
Mortality (Mus musculus [4]): 7%
Mortality (Mus musculus [5]): 60%
Mortality [6]: 0%
Mortality [7]: 7%
IC50 [8]: > 100000 nM
IC50 [9]: 2000 nM
Activity (Mus musculus [10]): 0
Activity (Mus musculus [11]): 12
Activity (Mus musculus [12]): 13
Activity (Mus musculus [13]): 3
Activity (Mus musculus [14]): 6
Activity (Mus musculus [15]): 1
Activity (Mus musculus [16]): 0
Activity (Mus musculus [17]): 14
Activity (Mus musculus [18]): 13
Activity (Mus musculus [19]): 0
MDD (Mus musculus [20]): 7.1
MDD (Mus musculus [21]): 8.4
MDD (Mus musculus [22]): 8.7
MDD (Mus musculus [23]): 5
MDD (Mus musculus [24]): 6.3
MDD (Mus musculus [25]): 5.5
MDD (Mus musculus [26]): 7.5
IC50 (Mus musculus [27]): 30 nM
IC50 (Mus musculus [28]): > 158000 nM
IC50 [29]: 300 nM
